What was measured:
[1] = Dissociation constant, pKa of the compound; type: physicochemical
[2] = Clearance in nude mouse xenografted with human HCT116 cells at 5 mg/kg, iv; type: ADME, organism-based, HCT-116; set-up: dose 5 mg/kg, route intravenous; conditions: in vivo
Procedure, shortened: (§1)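 Pharmacokinetics in naive Sprague-Dawley rats and in HCT116 tumor-bearing nude mice after single iv or oral dosing. Parameters reported as means: AUC, clearance, Vss, half-life, Cmax and oral bioavailability (F%).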

[3] = Oral bioavailability in nude mouse xenografted with human HCT116 cells at 20 mg/kg; type: ADME, organism-based, HCT-116; conditions: in vivo; procedure, shortened: as §1
[4] = Half life in nude mouse xenografted with human HCT116 cells at 5 mg/kg, iv; type: ADME, organism-based, HCT-116; set-up: dose 5 mg/kg, route intravenous; conditions: in vivo; procedure, shortened: as §1
[5] = Volume of distribution at steady state in Sprague-Dawley rat at 5 mg/kg, iv; type: ADME, organism-based; set-up: dose 5 mg/kg, route intravenous; conditions: in vivo, read-out: Vdss; procedure, shortened: as §1
[6] = Half life in Sprague-Dawley rat at 5 mg/kg, iv; type: ADME, organism-based; set-up: dose 5 mg/kg, route intravenous; conditions: in vivo; procedure, shortened: as §1
[7] = Volume of distribution at steady state in nude mouse xenografted with human HCT116 cells at 5 mg/kg, iv; type: ADME, organism-based, HCT-116; set-up: dose 5 mg/kg, route intravenous; conditions: in vivo, read-out: Vdss; procedure, shortened: as §1
Rattus norvegicus [8] = test: AUC in Sprague-Dawley rat at 10 mg/kg, po; type: ADME, organism-based, Plasma; set-up: dose 10 mg/kg, route oral; conditions: in vivo; procedure, shortened: as §1
[9] = Metabolic stability in plasma of nude mouse xenografted with human HCT116 cells assessed as compound remaining after 3 hrs; type: ADME, cell-free, HCT-116; conditions: read-out: Stability
Procedure, shortened: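 Compound incubated in mouse plasma for three hours; percentage of compound remaining measured.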

[10] = Cmax in nude mouse xenografted with human HCT116 cells at 20 mg/kg, po; type: ADME, organism-based, HCT-116; set-up: dose 20 mg/kg, route oral; conditions: in vivo; procedure, shortened: as §1
Rattus norvegicus [11] = test: AUC in Sprague-Dawley rat at 5 mg/kg, iv; type: ADME, organism-based, Plasma; set-up: dose 5 mg/kg, route intravenous; conditions: in vivo; procedure, shortened: as §1
Rattus norvegicus [12] = test: Oral bioavailability in Sprague-Dawley rat at 10 mg/kg; type: ADME, organism-based; conditions: in vivo; procedure, shortened: as §1
[13] = AUC in nude mouse xenografted with human HCT116 cells at 5 mg/kg, iv; type: ADME, organism-based, HCT-116; set-up: dose 5 mg/kg, route intravenous; conditions: in vivo; procedure, shortened: as §1
[14] = AUC in nude mouse xenografted with human HCT116 cells at 20 mg/kg, po; type: ADME, organism-based, HCT-116; set-up: dose 20 mg/kg, route oral; conditions: in vivo; procedure, shortened: as §1
[15] = Cmax in Sprague-Dawley rat at 10 mg/kg, po; type: ADME, organism-based; set-up: dose 10 mg/kg, route oral; conditions: in vivo; procedure, shortened: as §1
[16] = Clearance in Sprague-Dawley rat at 5 mg/kg, iv; type: ADME, organism-based; set-up: dose 5 mg/kg, route intravenous; conditions: in vivo; procedure, shortened: as §1
[17] = Volume of distribution at steady state in Sprague-Dawley rat at 2 mg/kg, iv; type: ADME, organism-based; set-up: dose 2 mg/kg, route intravenous; conditions: in vivo, read-out: Vdss; procedure, shortened: as §1
[18] = AUC in Sprague-Dawley rat at 2 mg/kg, iv; type: ADME, organism-based; set-up: dose 2 mg/kg, route intravenous; conditions: plasma; procedure, shortened: as §1
[19] = Clearance in Sprague-Dawley rat at 2 mg/kg, iv; type: ADME, organism-based; set-up: dose 2 mg/kg, route intravenous; conditions: in vivo; procedure, shortened: as §1
[20] = Solubility of compound at pH 6.8; type: physicochemical; conditions: buffer
[21] = Half life in Sprague-Dawley rat at 2 mg/kg, iv; type: ADME, organism-based; set-up: dose 2 mg/kg, route intravenous; conditions: in vivo; procedure, shortened: as §1
Homo sapiens = test: Plasma concentration in human at 800 mg, po administered as single dose; conditions: in vivo
Canis familiaris = test: Plasma concentration in dog at 150 mg/kg, po administered as single dose; type: ADME, organism-based, Canis lupus familiaris; set-up: dose 150 mg/kg, route oral; conditions: in vivo

Cc1[nH]c2ccccc2c1CCN(Cc1ccc(/C=C/C(=O)NO)cc1)CC(F)F
pKa [1]: 4.65

O=C(/C=C/c1ccc(CN(CCc2c[nH]c3ccccc23)CC(F)(F)F)cc1)NO
pKa [1]: 3.2

CCCN(CCc1c[nH]c2ccccc12)Cc1ccc(/C=C/C(=O)NO)cc1
pKa [1]: 7.9

Cc1[nH]c2ccccc2c1CCN(CCC(F)F)Cc1ccc(/C=C/C(=O)NO)cc1
pKa [1]: 5.8

O=C(/C=C/c1ccc(CN(CCc2c[nH]c3ccccc23)CCC(F)(F)F)cc1)NO
pKa [1]: 4.75

CC(C)N(CCc1c(C(C)(C)O)[nH]c2ccccc12)Cc1ccc(/C=C/C(=O)NO)cc1
clearance [2]: 176 mL/min/kg
bioavailability [3]: 4%
half-life [4]: 1 h
Vd [5]: 7 L/kg
half-life [6]: 1.3 h
Vd [7]: 5.9 L/kg
AUC (Rattus norvegicus [8]): 0.336 µM·h
remaining at 3 h [9]: 54%
Cmax [10]: 56 nM
AUC (Rattus norvegicus [11]): 1.307 µM·h
F (Rattus norvegicus [12]): 5%
AUC [13]: 0.463 µM·h
AUC [14]: 0.0653 µM·h
Cmax [15]: 204 nM
clearance [16]: 66 mL/min/kg

CC(C)(C)c1[nH]c2ncccc2c1CCNCc1ccc(/C=C/C(=O)NO)cc1
clearance [2]: 95 mL/min/kg
bioavailability [3]: 4%
half-life [4]: 3.3 h
Vd [7]: 4.5 L/kg
Cmax [10]: 849 nM
AUC [13]: 2.44 µM·h
AUC [14]: 0.474 µM·h

Cc1nn2ccccc2c1CCNCc1ccc(/C=C/C(=O)NO)cc1
clearance [2]: 46.4 mL/min/kg
bioavailability [3]: 2%
half-life [4]: 1.44 h
Vd [7]: 1.46 L/kg
Vd [17]: 1.99 L/kg
Cmax [10]: 202 nM
AUC [13]: 5.1 µM·h
AUC [18]: 2.56 µM·h
AUC [14]: 0.362 µM·h
Cmax [15]: 61 nM
clearance [19]: 36.5 mL/min/kg
solubility [20]: > 1000 µg/mL
half-life [21]: 0.915 h

O=C(/C=C/c1ccc(CNCCc2c[nH]c3ccccc23)cc1)NO
pKa [1]: 7.65

O=C(/C=C/c1ccc(CN(CCO)CCc2c[nH]c3ccccc23)cc1)NO [DACINOSTAT]
pKa [1]: 7.5

O=C(CCCCCCC(=O)Nc1ccccc1)NO [VORINOSTAT]
concentration (Homo sapiens): 1580 nM
concentration (Canis familiaris): 960 nM

Source: ChEMBL document CHEMBL1817582, “Optimization of the in vitro cardiac safety of hydroxamate-based histone deacetylase inhibitors” (J Med Chem, 2011)
